Data reported in ChEMBL document CHEMBL4715780, “Biological evaluation of tetracationic compounds based on two 1,4-diazabicyclo[2.2.2]octane moieties connected by different linkers” (Bioorg Med Chem, 2016).

Experiment: Selectivity index, ratio of CC50 for HEK293T cells assessed as reduction in cell viability measured after 24 hrs by MTT assay to MIC for Candida albicans CEMTC 34 assessed as bacterial growth inhibition by CLSI protocol based serial microdilution method
Type: toxicity
Settings: human, read-out: Selectivity Index
Outline: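 SI = CC₅₀ (HEK293T) / MIC. HEK293T cells were seeded at 20,000/well overnight, then exposed to 10–250 µg/mL in IMDM with 10% FBS for 24 h. MTT was added for 4 h, solubilised with SDS-HCl, and read at 570 nm; duplicates, ≥2 independent runs. MIC came from two-fold dilutions in Sabouraud dextrose broth at ~5 × 10⁵ CFU/mL, 37 °C with shaking, read at 595 nm, in duplicate.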

## CCCCCCCCCCCC[N+]12CC[N+](Cc3ccccc3C[N+]34CC[N+](CCCCCCCCCCCC)(CC3)CC4)(CC1)CC2
  selectivity ratio at 24 h: 1
